# Measured values from different studies.
# Protocols differ between the studies behind these lines.
# Target: Wee1-like protein kinase (WEE1, Homo sapiens, UniProt P30291)
Structure (SMILES),observed,action,method,concentration,endpoint,result
CC(C)(C)c1cc(C=C(C#N)C#N)cc(Br)c1O,enzyme activity,inhibitor,,0.5 µM,remaining activity,90.9%
Cn1cc(-c2cccc(N3CCc4c(sc5c4CC(C)(C)C5)C3=O)c2CO)cc(Nc2ccncn2)c1=O,enzyme activity,inhibitor,,1 µM,inhibition,-4%
Cc1nn(C)cc1-c1nc2c(N3CCN(Cc4ccc(Cl)cc4)CC3)c(Cl)cnc2[nH]1,binding,,competition with immobilised ligand,1 µM,remaining binding,96%
Cn1cc(-c2cc(F)cc(N3CCn4c(cc5c4CCCC5)C3=O)c2CO)cc(Nc2ccc(N3CCN(C4COC4)CC3)cn2)c1=O,enzyme activity,inhibitor,,0.1 µM,inhibition,3%
O=c1[nH]c2ccccc2n1C1CCN(Cc2ccc(-c3[nH]c4cc5ncnc5cc4nc3-c3ccccc3)cc2)CC1,cell-free assay,,,0.5 µM,remaining signal,93.9%
Nc1ncc(-c2nc(N3CCOCC3)nc(N3CCOCC3)n2)c(C(F)F)n1,binding,,competition with immobilised ligand,10 µM,remaining binding,100%
COc1cc(Nc2ncc(F)c(Nc3ccc4c(n3)NC(=O)C(C)(C)O4)n2)cc(OC)c1OC,binding,,,10 µM,inhibition,81%
COc1ncccc1-c1cnn2ccc(N3CCN(C(=O)OC(C)C)CC3)nc12,binding,,competition with immobilised ligand,1 µM,remaining binding,82%
Cn1cncc1[C@@](O)(COc1ccc(C#N)cc1-c1ccc(OC(F)(F)F)cc1)c1ccc(C#N)cc1,cell-free assay,,competition with immobilised ligand,1 µM,remaining binding,100%
